In ChEMBL document CHEMBL1154249, “Semisynthesis and biological evaluation of abietane-type diterpenes. Revision of the structure of rosmaquinone” (J Nat Prod, 2009):
Converted amounts (≈) assume the structure as drawn.

Columns and labels:
Staphylococcus aureus = assay: Antibacterial activity against Staphylococcus aureus ATCC 6538 after 24 hrs by broth dilution assay; type: functional; conditions: Staphylococcus aureus, ATCC 6538, 24 h; read-out: MIC
[1] = system: Staphylococcus epidermidis; assay: Antibacterial activity against Staphylococcus epidermidis ATCC 14990 after 24 hrs by broth dilution assay; type: functional; conditions: Staphylococcus epidermidis, ATCC 14990, 24 h; read-out: MIC
Outline: (§1)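 Microdilution in nutrient broth at 37 °C, about (1-5) × 10^5 cfu/mL inoculum, compounds in DMSO (≤1% v/v, matched DMSO controls), in triplicate. Growth followed by OD550. Wells without visible growth after 24 h on a rotary shaker were subcultured in duplicate onto nutrient agar and colonies counted after overnight incubation. MIC is the lowest concentration inhibiting growth at 24 h.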

Bacillus subtilis = assay: Antibacterial activity against Bacillus subtilis ATCC 6051 after 24 hrs by broth dilution assay; type: functional; conditions: Bacillus subtilis, ATCC 6051, 24 h; read-out: MIC
Bacillus cereus = assay: Antibacterial activity against Bacillus cereus ATCC 21772 after 24 hrs by broth dilution assay; type: functional; conditions: Bacillus cereus, ATCC 21772, 24 h
Candida albicans = assay: Antibacterial activity against Candida albicans CECT 170 after 24 hrs by broth dilution assay; type: functional; conditions: CECT 1039, 24 h, in the assay text read “CECT 1039” for “CECT 170”
Outline: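 Yeast grown in Sabouraud liquid medium at 37 °C. Microdilution in triplicate, about (1-5) × 10^5 cfu/mL, DMSO ≤1% v/v with matched controls. OD550 followed. Clear wells at 24 h were plated in duplicate on Sabouraud agar and counted after overnight incubation. MIC is the lowest concentration inhibiting growth.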

Enterococcus faecalis = assay: Antibacterial activity against Enterococcus faecalis ATCC 29212 after 24 hrs by broth dilution assay; type: functional; conditions: ATCC 29212, 24 h
Outline: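 Microdilution in brain heart infusion broth, shaken at 37 °C, about (1-5) × 10^5 cfu/mL start, DMSO ≤1% v/v with matched controls, in triplicate. OD550 read. Clear wells at 24 h were subcultured in duplicate onto brain heart infusion agar and counted after overnight incubation. MIC is the lowest concentration giving growth inhibition.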

[2] = system: Mycolicibacterium smegmatis; assay: Antibacterial activity against Mycobacterium smegmatis ATCC 19420 after 48 hrs by broth dilution assay; type: functional; conditions: ATCC 19420, 48 h
Outline: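 Brain heart infusion broth with 0.06% Tween 80, 37 °C on a rotary shaker, inoculum about (1-5) × 10^5 cfu/mL, DMSO ≤1% v/v with matched controls, in triplicate. OD550 monitored.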

Escherichia coli = assay: Antibacterial activity against Escherichia coli ATCC 9637 after 24 hrs by broth dilution assay; type: functional; conditions: ATCC 9637, 24 h; outline: as §1
Proteus mirabilis = assay: Antibacterial activity against Proteus mirabilis CECT 170 after 24 hrs by broth dilution assay; type: functional; conditions: CECT 170, 24 h; outline: as §1
Pseudomonas aeruginosa = assay: Antibacterial activity against Pseudomonas aeruginosa AK958 after 24 hrs by broth dilution assay; type: functional; conditions: AK958, 24 h; outline: as §1
Salmonella = assay: Antibacterial activity against Salmonella CECT 4569 after 24 hrs by broth dilution assay; type: functional; conditions: CECT 4569, 24 h; outline: as §1
HeLa [3] = assay: Cytotoxicity against human HeLa cells at lag phase of growth after 48 hrs by MTT assay; type: functional, cell-based
Outline: (§2)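 Monolayers grown in DMEM with 5% fetal calf serum and penicillin-streptomycin at 37 °C, 5% CO2. 2×10^4 cells/well in lag or log phase were exposed for 48 h to a concentration series of compounds predissolved in DMSO. MTT formazan was dissolved in DMSO and read at 550 nm. IC50 taken from the curve; three independent experiments.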

HeLa [4] = assay: Cytotoxicity against human HeLa cells at exponential phase of growth after 48 hrs by MTT assay; type: functional, cell-based; outline: as §2
HEp-2 [5] = assay: Cytotoxicity against human Hep2 cells at lag phase of growth after 48 hrs by MTT assay; type: functional, cell-based; outline: as §2
HEp-2 [6] = assay: Cytotoxicity against human Hep2 cells at exponential phase of growth after 48 hrs by MTT assay; type: functional, cell-based; outline: as §2
A549 [7] = assay: Cytotoxicity against human A549 cells at lag phase of growth after 48 hrs by MTT assay; type: functional, cell-based; outline: as §2
A549 [8] = assay: Cytotoxicity against human A549 cells at exponential phase of growth after 48 hrs by MTT assay; type: functional, cell-based; outline: as §2
MCF7 [9] = assay: Cytotoxicity against human MCF7 cells at lag phase of growth after 48 hrs by MTT assay; type: functional, cell-based; outline: as §2
MCF7 [10] = assay: Cytotoxicity against human […] cells at exponential phase of growth after 48 hrs by MTT assay; type: functional, cell-based; outline: as §2
Vero [11] = assay: Cytotoxicity against african green monkey Vero cells at lag phase of growth after 48 hrs by MTT assay; type: cell-based, Chlorocebus sabaeus; outline: as §2
Vero [12] = assay: Cytotoxicity against african green monkey Vero cells at exponential phase of growth after 48 hrs by MTT assay; type: cell-based, Chlorocebus sabaeus; outline: as §2
[13] = Homo sapiens, HeLa, 48 h, read-out: IC50
[14] = Homo sapiens, HEp-2, 48 h, read-out: IC50
[15] = Homo sapiens, A549, 48 h, read-out: IC50
[16] = Homo sapiens, MCF7, 48 h, read-out: IC50
[17] = Chlorocebus sabaeus, Vero, 48 h, read-out: IC50

| Compound | MIC (Staphylococcus aureus) [µg/mL] | MIC [1] [µg/mL] | MIC (Bacillus subtilis) [µg/mL] | MIC (Bacillus cereus) [µg/mL] | MIC (Candida albicans) [µg/mL] | MIC (Enterococcus faecalis) [µg/mL] | MIC [2] [µg/mL] | MIC (Escherichia coli) [µg/mL] | MIC (Proteus mirabilis) [µg/mL] | MIC (Pseudomonas aeruginosa) [µg/mL] | MIC (Salmonella) [µg/mL] | IC50 (HeLa [3]; [13]) [µM] | IC50 (HeLa [4]; [13]) [µM] | IC50 (HEp-2 [5]; [14]) [µM] | IC50 (HEp-2 [6]; [14]) [µM] | IC50 (A549 [7]; [15]) [µM] | IC50 (A549 [8]; [15]) [µM] | IC50 (MCF7 [9]; [16]) [µM] | IC50 (MCF7 [10]; [16]) [µM] | IC50 (Vero [11]; [17]) [µM] | also measured |
| --- | --- | --- | --- | --- | --- | --- | --- | --- | --- | --- | --- | --- | --- | --- | --- | --- | --- | --- | --- | --- | --- |
| CC(C)c1cc2c(c(O)c1O)[C@@]13CCCC(C)(C)[C@@H]1[C@H](OC3=O)[C@@H]2OCc1ccccc1 | > 40 | > 40 | 20 (≈ 45.8 µM) | 10 (≈ 22.9 µM) | > 40 | > 40 | > 40 | > 40 | > 40 | > 40 | > 40 | – | – | – | – | – | – | – | – | – | IC50 (HeLa [3]; hela): Not Active; IC50 (HeLa [4]; hela): Not Active; IC50 (HEp-2 [5]; hep-2): Not Active; IC50 (HEp-2 [6]; hep-2): Not Active; IC50 (A549 [7]; a549): Not Active; IC50 (A549 [8]; a549): Not Active; IC50 (MCF7 [9]; mcf7): Not Active; IC50 (MCF7 [10]; mcf7): Not Active; IC50 (Vero [11]; vero): Not Active; IC50 (Vero [12]; vero): Not Active |
| CO[C@H]1C2=C(C(=O)C(=O)C(C(C)C)=C2)[C@@]23CCCC(C)(C)[C@@H]2[C@@H]1OC3=O [ROSMAQUINONE B] | 40 (≈ 112 µM) | > 40 | 20 (≈ 55.8 µM) | 20 (≈ 55.8 µM) | > 40 | > 40 | > 40 | > 40 | > 40 | > 40 | > 40 | 36 | 33.8 | 42.5 | > 60 | > 60 | 25.4 | 43.3 | 22.1 | > 60 | IC50 (Vero [12]; [17]): > 60 µM |
| CC(C)C1=CC2=C[C@H]3OC(=O)[C@@]4(CCCC(C)(C)[C@H]34)C2=C(O)C1=O [SAGEQUINONE METHIDE A] | 20 (≈ 60.9 µM) | 40 (≈ 122 µM) | 10 (≈ 30.4 µM) | 10 (≈ 30.4 µM) | > 40 | > 40 | > 40 | > 40 | > 40 | > 40 | > 40 | 14 | 9.5 | 32 | 19.2 | > 60 | 26.5 | 46 | 26.8 | > 60 | IC50 (Vero [12]; [17]): > 60 µM |
